The values below come from ChEMBL document CHEMBL1240353 (Antimicrob Agents Chemother, 2010).

Broadly, the IC50 is the concentration needed to halve the response being measured. The term MIC denotes the lowest concentration that inhibits growth of the organism. Low readings indicate inhibition by little substance, high ones a need for much substance.

Assay [1] in a line: Inhibition of PBP5 in penicillin-resistant Enterococcus faecium D63r membranes assessed as inhibition of fluorescent ampicillin binding after 20 mins at 37 degC. An outline of the steps: (§1)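 Competition assay on purified membrane preparations (300 μg protein). Membranes preincubated 20 min at 37°C with increasing β-lactam concentrations, then 1 h at 37°C with saturating 25 μM fluorescent ampicillin. Proteins resolved by SDS-PAGE and fluorography. IC50 is the concentration inhibiting 50% of fluorescent ampicillin labelling relative to a drug-free control.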

Assay [2] in a line: Inhibition of PBP6 in penicillin-resistant Enterococcus faecium D63r membranes assessed as inhibition of fluorescent ampicillin binding after 20 mins at 37 degC. An outline of the steps: as §1
Assay [3] can be described thus: Inhibition of PBP3 in penicillin-resistant Enterococcus faecium D63r membranes assessed as inhibition of fluorescent ampicillin binding after 20 mins at 37 degC. An outline of the steps: as §1
The nature of assay [4]: Inhibition of PBP1 in penicillin-resistant Enterococcus faecium D63r membranes assessed as inhibition of fluorescent ampicillin binding after 20 mins at 37 degC. An outline of the steps: as §1
A short description of assay [5]: Inhibition of PBP2 in penicillin-resistant Enterococcus faecium D63r membranes assessed as inhibition of fluorescent ampicillin binding after 20 mins at 37 degC. An outline of the steps: as §1
For assay [6], the system named is Enterococcus faecium. Nature of the assay: Antimicrobial activity against penicillin-resistant Enterococcus faecium D63r by microdilution method. The format is functional. For orientation: In broth dilution the organism is exposed to a series of concentrations in liquid medium.
Assay [7] is described as follows: Inhibition of PBP4 in penicillin-resistant Enterococcus faecium D63r membranes assessed as inhibition of fluorescent ampicillin binding after 20 mins at 37 degC. An outline of the steps:
as §1

Assay [8] deals with Enterococcus faecium. Nature of the assay: Antimicrobial activity against Enterococcus faecium D63 by microdilution method. It is filed as functional.
For assay [9], the system named is Enterococcus faecium. Nature of the assay: Antimicrobial activity against penicillin-resistant Enterococcus faecium D63r assessed as bacterial killing at 4 times MIC by time kill curve method. The format is functional, organism-based.
The nature of assay [10]: Inhibition of PBP3 in wild type Enterococcus faecium D63 membranes assessed as inhibition of fluorescent ampicillin binding after 20 mins at 37 degC.
Another assay has as its system Staphylococcus aureus. In words: Inhibition of Staphylococcus aureus PBP2a assessed as rate constant for enzyme acylation by spectrophotometry.
Assay [11] is described as follows: Inhibition of PBP1 in wild type Enterococcus faecium D63 membranes assessed as inhibition of fluorescent ampicillin binding after 20 mins at 37 degC.
A short description of assay [12]: Inhibition of PBP2 in wild type Enterococcus faecium D63 membranes assessed as inhibition of fluorescent ampicillin binding after 20 mins at 37 degC. An outline of the steps: as §1
For assay [13], the system named is Enterococcus faecium. Nature of the assay: Inhibition of Enterococcus faecium low-affinity PBP5fm assessed as rate constant for enzyme acylation by spectrophotometry. An outline of the steps:
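Soluble PBP 5fm (N-terminal membrane anchor removed), overproduced and purified without molecular sieve step. β-lactam ring opening followed at 319 nm, 30°C, 10 mM phosphate pH 7.0, 10 μM enzyme, across drug concentrations. Pseudo-first-order ka fitted from absorbance traces. k+2/K taken from slope of ka versus concentration.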

Assay [14] is described as follows: Inhibition of PBP5 in wild type Enterococcus faecium D63 membranes assessed as inhibition of fluorescent ampicillin binding after 20 mins at 37 degC. An outline of the steps:
as §1

Assay [15] has as its system Enterococcus faecium. Nature of the assay: Antimicrobial activity against Enterococcus faecium D63 assessed as bacterial killing at 4 times MIC by time kill curve method. It is filed as functional, organism-based. An outline of the steps: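 Survivors counted at 0, 4 and 24 h of incubation at 37°C by plating serial dilutions (at least 10-fold, to limit carryover).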

Assay [16] can be described thus: Inhibition of PBP4 in wild type Enterococcus faecium D63 membranes assessed as inhibition of fluorescent ampicillin binding after 20 mins at 37 degC.
Assay [17] in a line: Inhibition of PBP6 in wild type Enterococcus faecium D63 membranes assessed as inhibition of fluorescent ampicillin binding after 20 mins at 37 degC. An outline of the steps: as §1

Values after ≈ are worked out from the molar mass of the structure shown. Active and inactive are the calls of the source. No cut-off for these calls is given here.

As to `CO/N=C(\C(=O)N[C@@H]1C(=O)N2C(C(=O)[O-])=C(C[N+]3(C)CCCC3)CS[C@H]12)c1csc(N)n1`, the half-inhibitory concentration (IC50) was over 200 µg/mL in assay [1]; over 50 µg/mL in [2]; 0.5 µg/mL (≈ 1.04 µM) in assay [3]; 1.7 µg/mL (≈ 3.54 µM) in assay [4]; 0.6 µg/mL (≈ 1.25 µM) in [5]; over 200 µg/mL in [7]. The compound further came in with a minimum inhibitory concentration (MIC) in the assay on Enterococcus faecium [6] of over 100 µg/mL.
Consider `CC1(C)S[C@@H]2[C@H](NC(=O)[C@H](N)c3ccccc3)C(=O)N2[C@H]1C(=O)O` [AMPICILLIN], for which the minimal inhibitory concentration (MIC) against Enterococcus faecium [8] was 15 µg/mL (≈ 42.9 µM); with Enterococcus faecium [6], 125 µg/mL (≈ 358 µM).
As for `CC(C)(O/N=C(\C(=O)N[C@@H]1C(=O)N2C(C(=O)[O-])=C(C[n+]3ccccc3)CS[C@H]12)c1csc(N)n1)C(=O)O` [CEFTAZIDIME], the concentration for half-maximal inhibition (IC50) in [1] was over 200 µg/mL; in assay [2], over 50 µg/mL; in assay [3] it was 0.04 µg/mL (≈ 0.0732 µM); in assay [4] it was 0.9 µg/mL (≈ 1.65 µM); in assay [5], 0.5 µg/mL (≈ 0.915 µM); in assay [7] it was over 200 µg/mL. In the assay with Enterococcus faecium [6], the minimal inhibitory concentration (MIC) is over 100 µg/mL.
Regarding `Nc1nc(/C(=N/O)C(=O)N[C@@H]2C(=O)N3C(C(=O)O)=C(/C=C4\CCN([C@@H]5CCNC5)C4=O)CS[C@H]23)ns1` [CEFTOBIPROLE], the IC50 in assay [1] worked out at 1 µg/mL (≈ 1.87 µM); in assay [10], 0.6 µg/mL (≈ 1.12 µM); in assay [3], 0.5 µg/mL (≈ 0.935 µM); in assay [11] it was 0.6 µg/mL (≈ 1.12 µM); in assay [4] it was 0.7 µg/mL (≈ 1.31 µM); in assay [5], 0.2 µg/mL (≈ 0.374 µM). Moreover, the IC50 is 0.2 µg/mL (≈ 0.374 µM) in assay [12]; 1.8 µg/mL (≈ 3.37 µM) in assay [7]; 0.7 µg/mL (≈ 1.31 µM) in assay [14]; 1.5 µg/mL (≈ 2.81 µM) in assay [16]; over 16 µg/mL in assay [17]. The inhibition entry in the assay with Enterococcus faecium [9] and in the assay with Enterococcus faecium [15] was “Active” each time. The minimal inhibitory concentration (MIC) was 2 µg/mL (≈ 3.74 µM) against Enterococcus faecium [8] and 8 µg/mL (≈ 15 µM) against Enterococcus faecium [6]. For the same compound, the INH in the assay on Staphylococcus aureus was 8900 M⁻¹ s⁻¹; in the assay on Enterococcus faecium [13], 110 M⁻¹ s⁻¹.
`CC1(C)S[C@@H]2[C@H](NC(=O)Cc3ccccc3)C(=O)N2[C@H]1C(=O)O` [PENICILLIN G]: the IC50 in assay [1] is 55 µg/mL (≈ 164 µM); in assay [10] it was 1.3 µg/mL (≈ 3.89 µM); in [2], 2 µg/mL (≈ 5.98 µM); in [3], 0.6 µg/mL (≈ 1.79 µM); in assay [11] it was 0.9 µg/mL (≈ 2.69 µM); in assay [4], 1.6 µg/mL (≈ 4.78 µM). In addition, the IC50 in assay [5] is 0.06 µg/mL (≈ 0.179 µM); in [12], 0.1 µg/mL (≈ 0.299 µM); in assay [7], 8 µg/mL (≈ 23.9 µM); in assay [14], 75 µg/mL (≈ 224 µM); in assay [16], 10 µg/mL (≈ 29.9 µM); in [17] it was 1.5 µg/mL (≈ 4.49 µM). Further, the inhibition result with Enterococcus faecium [9] and with Enterococcus faecium [15] was “Active” each time. Also, the results for the MIC in the assay with Enterococcus faecium [8] and in the assay on Enterococcus faecium [6] were 5 µg/mL (≈ 15 µM) and 70 µg/mL (≈ 209 µM), respectively. The INH in the assay on Enterococcus faecium [13] is 15 M⁻¹ s⁻¹.
